# Laboratory results from ChEMBL document CHEMBL1955770, “Inhibition of S/G2 phase CDK4 reduces mitotic fidelity” (J Biol Chem, 2006).
# Activity calls are given as the source filed them. No cut-off for these calls is given here.
# Tests used:
# [1] = molecular target: Ephrin type-A receptor 5 (Homo sapiens) (UniProt P54756); experiment: Inhibition of EPHA5 at 1 uM
# [2] = molecular target: Activated CDC42 kinase 1 (Homo sapiens) (UniProt Q07912); experiment: Inhibition of ACK1 at 1 uM
# Procedure, shortened: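 Competition binding screen across a kinase panel with compound at 1 μM. Read-out is % competition. Kinases not hit at this concentration were scored '<50'. No Kd was determined for hits.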
# HeLa [3] = experiment: Cell cycle arrest in human HeLa cells assessed as accumulation at S phase at 2 uM treated 4 hr and measured 8 hr post double thymidine-synchrony release using propidium iodide staining by FACS analysis (reference value: 8 %); assay type: functional
# Procedure, shortened: (§1)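 Cells harvested at set times post-release, fixed in 70% ethanol, stained with 5 μg/ml propidium iodide plus 0.5 mg/ml RNase A, and analysed by flow cytometry. Cell-cycle phase fractions calculated by ModFit.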
# HeLa [4] = experiment: Cell cycle arrest at G2 phase in human HeLa cells assessed as time taken to reach peak mitosis at 2 uM treated at early S phase post thymidine-synchrony release by immunoblot method (reference value: 9-10 hrs); assay type: functional
# HeLa [5] = experiment: Cell cycle arrest in human HeLa cells assessed as accumulation at G2/M phase at 2 uM treated 6 hr and measured 8 hr post double thymidine-synchrony release using propidium iodide staining by FACS analysis (reference value: 86 %); assay type: functional; procedure, shortened: as §1
# [6] = molecular target: Serine/threonine-protein kinase 4 (Homo sapiens) (UniProt Q13043); experiment: Inhibition of STK4 at 1 uM
# COLO 205 = experiment: Toxicity in human COLO205 cells at 8 uM by MTT assay; assay type: cell-based; settings: colo 205, 8 µM
# HeLa [7] = experiment: Cell cycle arrest in human HeLa cells assessed as accumulation at G2/M phase at 2 uM treated 4 hr and measured 12 hr post double thymidine-synchrony release using propidium iodide staining by FACS analysis (reference value: 17 %); assay type: functional; procedure, shortened: as §1
# MDA-MB-453 = experiment: Antiproliferative activity against human MDA-MB-453 assessed as inhibition of S phase cells after 48 hrs by MTT assay; assay type: functional, cell-based; settings: MDA-MB-453, 48 h
# Procedure, shortened: (§2)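 Cells grown in DMEM with 3 mM HEPES and 10% Serum Supreme at 37 °C, 5% CO2. Proliferation read by MTT assay 48 h after drug addition; IC50 given as mean of two separate determinations, each in duplicate.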
# [8] = molecular target: Serine/threonine-protein kinase Nek2 (Homo sapiens) (UniProt P51955); experiment: Inhibition of NEK2 at 1 uM
# Sequence of Serine/threonine-protein kinase Nek2 (Homo sapiens) (P51955 whole entry, canonical isoform): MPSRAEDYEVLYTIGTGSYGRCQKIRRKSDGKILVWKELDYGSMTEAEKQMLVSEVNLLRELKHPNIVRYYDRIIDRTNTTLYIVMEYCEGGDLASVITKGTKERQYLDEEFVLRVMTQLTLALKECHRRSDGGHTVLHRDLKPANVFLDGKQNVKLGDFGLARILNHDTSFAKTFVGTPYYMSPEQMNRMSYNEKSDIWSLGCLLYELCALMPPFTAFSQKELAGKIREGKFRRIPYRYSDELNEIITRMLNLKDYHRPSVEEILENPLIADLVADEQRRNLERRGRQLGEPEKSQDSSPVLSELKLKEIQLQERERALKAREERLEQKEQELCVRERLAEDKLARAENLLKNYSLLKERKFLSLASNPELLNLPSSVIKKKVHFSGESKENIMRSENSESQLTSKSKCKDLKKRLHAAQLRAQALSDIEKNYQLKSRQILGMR
# [9] = molecular target: Casein kinase I isoform gamma-1 (Homo sapiens) (UniProt Q9HCP0); experiment: Inhibition of CSNK1G1 at 1 uM
# [10] = molecular target: Proto-oncogene tyrosine-protein kinase Src (Homo sapiens, UniProt P12931); experiment: Inhibition of Src using fluorescent substrate by IMAP assay
# Sequence of Proto-oncogene tyrosine-protein kinase Src (P12931 2-536 limits assumed): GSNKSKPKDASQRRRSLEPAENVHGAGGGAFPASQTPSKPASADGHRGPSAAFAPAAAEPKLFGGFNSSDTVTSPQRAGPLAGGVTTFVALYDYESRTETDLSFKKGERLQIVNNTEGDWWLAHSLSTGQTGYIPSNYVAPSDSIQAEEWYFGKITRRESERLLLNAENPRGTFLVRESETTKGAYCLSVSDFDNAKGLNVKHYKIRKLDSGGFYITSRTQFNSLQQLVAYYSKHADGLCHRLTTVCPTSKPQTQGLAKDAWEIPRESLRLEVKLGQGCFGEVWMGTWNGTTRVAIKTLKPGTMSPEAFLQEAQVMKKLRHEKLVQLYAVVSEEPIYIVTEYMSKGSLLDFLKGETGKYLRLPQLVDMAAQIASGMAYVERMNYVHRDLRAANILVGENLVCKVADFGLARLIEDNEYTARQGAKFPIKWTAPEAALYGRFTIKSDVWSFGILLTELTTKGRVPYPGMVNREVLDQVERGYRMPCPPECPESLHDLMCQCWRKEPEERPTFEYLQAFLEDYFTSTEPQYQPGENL
# Procedure, shortened: (§3)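 Run in-house using IMAP: phosphorylated fluorescent peptide substrate binds preferentially to immobilized metal beads, which quantifies kinase activity. ATP at 3× the Km of each enzyme.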
# HeLa [11] = experiment: Cell cycle arrest at G2 phase in human HeLa cells at 2 uM treated at early S phase measured after 6-14 hr post thymidine-synchrony release by immunoblot method relative to untreated control
# [12] = molecular target: Mast/stem cell growth factor receptor Kit (Homo sapiens) (UniProt P10721); experiment: Inhibition of KIT at 1 uM
# Sequence of Mast/stem cell growth factor receptor Kit (Homo sapiens) (P10721 whole entry): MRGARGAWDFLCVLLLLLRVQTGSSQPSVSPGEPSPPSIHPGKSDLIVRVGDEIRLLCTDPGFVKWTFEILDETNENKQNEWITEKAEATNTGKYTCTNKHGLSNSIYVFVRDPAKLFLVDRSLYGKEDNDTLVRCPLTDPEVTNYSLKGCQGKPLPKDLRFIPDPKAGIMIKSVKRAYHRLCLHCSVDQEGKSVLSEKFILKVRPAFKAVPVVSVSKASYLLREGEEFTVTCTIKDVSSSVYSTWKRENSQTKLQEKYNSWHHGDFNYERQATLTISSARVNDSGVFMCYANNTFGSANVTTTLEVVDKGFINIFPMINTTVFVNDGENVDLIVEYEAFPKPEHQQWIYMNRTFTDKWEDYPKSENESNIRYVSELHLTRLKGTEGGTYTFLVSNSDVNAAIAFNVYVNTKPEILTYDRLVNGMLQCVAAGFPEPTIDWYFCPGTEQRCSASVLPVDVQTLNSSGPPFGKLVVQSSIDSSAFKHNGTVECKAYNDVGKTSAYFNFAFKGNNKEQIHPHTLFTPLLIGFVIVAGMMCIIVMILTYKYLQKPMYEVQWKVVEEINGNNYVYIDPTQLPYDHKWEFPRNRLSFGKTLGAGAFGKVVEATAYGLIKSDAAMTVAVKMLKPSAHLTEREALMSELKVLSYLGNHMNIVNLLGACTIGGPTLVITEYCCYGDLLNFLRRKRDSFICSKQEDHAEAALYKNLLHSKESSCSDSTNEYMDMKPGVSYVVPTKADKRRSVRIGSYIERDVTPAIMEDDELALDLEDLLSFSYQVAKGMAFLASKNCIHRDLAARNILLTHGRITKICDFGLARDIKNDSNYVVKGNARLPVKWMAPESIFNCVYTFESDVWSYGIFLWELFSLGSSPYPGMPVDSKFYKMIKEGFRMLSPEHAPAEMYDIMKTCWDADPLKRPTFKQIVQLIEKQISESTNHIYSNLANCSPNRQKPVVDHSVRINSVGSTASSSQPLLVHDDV
# [13] = molecular target: Insulin-like growth factor 1 receptor (Homo sapiens, UniProt P08069); experiment: Inhibition of IGF1R using fluorescent substrate by IMAP assay; procedure, shortened: as §3
# Sequence of Insulin-like growth factor 1 receptor (P08069 31-736 limits assumed): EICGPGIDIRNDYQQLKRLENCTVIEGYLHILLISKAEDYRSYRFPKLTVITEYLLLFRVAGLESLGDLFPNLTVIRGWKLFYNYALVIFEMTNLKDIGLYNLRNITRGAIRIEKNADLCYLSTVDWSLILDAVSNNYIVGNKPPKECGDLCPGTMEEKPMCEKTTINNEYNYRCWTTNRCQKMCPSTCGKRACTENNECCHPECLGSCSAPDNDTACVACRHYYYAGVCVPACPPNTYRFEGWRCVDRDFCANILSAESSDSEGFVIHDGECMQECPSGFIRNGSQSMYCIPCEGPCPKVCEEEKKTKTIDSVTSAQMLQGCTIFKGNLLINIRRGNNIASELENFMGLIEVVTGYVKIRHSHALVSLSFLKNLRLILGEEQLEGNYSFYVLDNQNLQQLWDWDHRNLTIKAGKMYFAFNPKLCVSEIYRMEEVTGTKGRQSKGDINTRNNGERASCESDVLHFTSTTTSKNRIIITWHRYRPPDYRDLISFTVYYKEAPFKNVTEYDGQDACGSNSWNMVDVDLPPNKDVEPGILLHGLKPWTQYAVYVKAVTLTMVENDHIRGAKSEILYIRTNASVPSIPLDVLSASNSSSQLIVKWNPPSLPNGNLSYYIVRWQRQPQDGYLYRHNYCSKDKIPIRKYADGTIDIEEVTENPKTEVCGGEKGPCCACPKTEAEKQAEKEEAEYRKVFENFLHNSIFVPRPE
# Sequence of Insulin-like growth factor 1 receptor (P08069 741-1367 limits assumed): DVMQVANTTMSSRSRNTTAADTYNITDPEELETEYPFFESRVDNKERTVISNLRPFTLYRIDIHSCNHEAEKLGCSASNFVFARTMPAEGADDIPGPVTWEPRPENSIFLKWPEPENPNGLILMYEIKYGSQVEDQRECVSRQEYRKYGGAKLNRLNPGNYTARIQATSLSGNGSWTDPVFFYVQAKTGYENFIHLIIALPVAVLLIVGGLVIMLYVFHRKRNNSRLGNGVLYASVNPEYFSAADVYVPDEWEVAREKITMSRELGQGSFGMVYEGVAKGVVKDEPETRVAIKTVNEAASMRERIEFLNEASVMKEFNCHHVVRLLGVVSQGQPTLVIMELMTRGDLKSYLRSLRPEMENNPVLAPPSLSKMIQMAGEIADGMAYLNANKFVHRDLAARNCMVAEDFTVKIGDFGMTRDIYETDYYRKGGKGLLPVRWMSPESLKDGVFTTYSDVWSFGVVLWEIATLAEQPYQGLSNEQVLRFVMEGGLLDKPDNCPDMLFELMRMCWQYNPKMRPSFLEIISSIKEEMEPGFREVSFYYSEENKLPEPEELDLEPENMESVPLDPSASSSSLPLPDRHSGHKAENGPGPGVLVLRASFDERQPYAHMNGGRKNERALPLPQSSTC
# HeLa [14] = experiment: Cell cycle arrest in human HeLa cells assessed as accumulation at S phase at 2 uM treated 6 hr and measured 10 hr post double thymidine-synchrony release using propidium iodide staining by FACS analysis (reference value: 1 %); assay type: functional; procedure, shortened: as §1
# [15] = molecular target: Ephrin type-A receptor 6 (Homo sapiens) (UniProt Q9UF33); experiment: Inhibition of EPHA6 at 1 uM
# Sequence of Ephrin type-A receptor 6 (Homo sapiens) (Q9UF33 whole entry): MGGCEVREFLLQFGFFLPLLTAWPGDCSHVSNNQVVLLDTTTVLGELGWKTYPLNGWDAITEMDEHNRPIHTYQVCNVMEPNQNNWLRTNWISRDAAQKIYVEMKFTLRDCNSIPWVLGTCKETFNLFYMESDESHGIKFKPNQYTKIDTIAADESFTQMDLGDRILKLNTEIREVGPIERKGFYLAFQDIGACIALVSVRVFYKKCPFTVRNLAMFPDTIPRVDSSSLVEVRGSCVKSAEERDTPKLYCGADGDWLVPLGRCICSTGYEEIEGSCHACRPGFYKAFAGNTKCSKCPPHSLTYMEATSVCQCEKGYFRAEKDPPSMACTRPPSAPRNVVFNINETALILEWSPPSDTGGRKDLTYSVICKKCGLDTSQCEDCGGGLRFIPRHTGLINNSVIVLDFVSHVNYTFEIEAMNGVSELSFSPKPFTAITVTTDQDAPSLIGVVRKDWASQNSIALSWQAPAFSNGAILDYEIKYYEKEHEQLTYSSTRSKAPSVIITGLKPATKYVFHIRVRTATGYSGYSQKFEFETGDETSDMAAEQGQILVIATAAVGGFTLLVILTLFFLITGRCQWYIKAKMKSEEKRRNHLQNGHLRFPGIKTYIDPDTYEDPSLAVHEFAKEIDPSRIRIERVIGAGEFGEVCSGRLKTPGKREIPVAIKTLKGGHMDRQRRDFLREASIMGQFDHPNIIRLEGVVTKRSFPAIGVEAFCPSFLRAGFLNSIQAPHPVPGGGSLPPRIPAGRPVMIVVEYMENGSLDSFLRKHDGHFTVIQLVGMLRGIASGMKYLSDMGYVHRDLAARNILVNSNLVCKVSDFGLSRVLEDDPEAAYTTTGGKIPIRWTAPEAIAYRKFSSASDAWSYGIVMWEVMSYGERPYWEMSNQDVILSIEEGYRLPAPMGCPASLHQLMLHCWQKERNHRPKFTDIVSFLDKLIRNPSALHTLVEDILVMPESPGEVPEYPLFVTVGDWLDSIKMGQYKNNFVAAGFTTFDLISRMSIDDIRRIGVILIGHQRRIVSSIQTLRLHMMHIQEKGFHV
# [16] = Cell cycle arrest in human SK-MEL-13 cells assessed as accumulation at G2/M phase at 2 uM treated 1 hr and measured 8 hr post double hydroxyurea-synchrony release using propidium iodide staining by FACS analysis (reference value: 16 %); assay type: functional, cell-based
# Procedure, shortened: (§4)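 SK-Mel-13 cells synchronized with 2 mM hydroxyurea, then treated with 2 μM CDK4 inhibitor or left untreated 1 h after release. Harvested at indicated times post-release, ethanol-fixed, propidium iodide/RNase stained, and DNA content read by FACS. Proportions of G1, S and G2/M cells derived with ModFit.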
# A2058 = experiment: Cell cycle arrest in human A2058 cells assessed as effect on G2/M phase progression at 2 uM treated 6 hr post double hydroxyurea-synchrony release using propidium iodide staining by FACS analysis; assay type: functional, cell-based
# [17] = Cell cycle arrest in human SK-MEL-13 cells assessed as accumulation at G1 phase at 2 uM treated 1 hr and measured 12 hr post double hydroxyurea-synchrony release using propidium iodide staining by FACS analysis (reference value: 40 %); assay type: functional, cell-based; procedure, shortened: as §4
# [18] = Cell cycle arrest in human SK-MEL-13 cells assessed as accumulation at G1 phase at 2 uM treated 1 hr and measured 10 hr post double hydroxyurea-synchrony release using propidium iodide staining by FACS analysis (reference value: 14 %); assay type: functional, cell-based; procedure, shortened: as §4
# RKO = experiment: Antiproliferative activity against human RKO cells assessed as inhibition of S phase after 48 hrs by MTT assay; assay type: functional, cell-based; procedure, shortened: as §2
# HeLa [19] = experiment: Cell cycle arrest at G2 phase in human HeLa cells assessed as delay in entry into mitosis at 2 uM treated 1 hr after double thymidine-synchrony release by MPM-2-based FACS analysis (reference value: 8 hrs); assay type: functional
# HCT-116 = experiment: Cell cycle arrest in Rb-competent human HCT116 cells assessed as […] at IC50 after 24 hrs using BrdUrd staining by FACS analysis (Rvb =38 %); assay type: functional
# [20] = molecular target: Mitogen-activated protein kinase 3 (Homo sapiens, UniProt P27361); experiment: Inhibition of ERK1 using fluorescent substrate by IMAP assay; procedure, shortened: as §3
# Sequence of Mitogen-activated protein kinase 3 (P27361 whole entry): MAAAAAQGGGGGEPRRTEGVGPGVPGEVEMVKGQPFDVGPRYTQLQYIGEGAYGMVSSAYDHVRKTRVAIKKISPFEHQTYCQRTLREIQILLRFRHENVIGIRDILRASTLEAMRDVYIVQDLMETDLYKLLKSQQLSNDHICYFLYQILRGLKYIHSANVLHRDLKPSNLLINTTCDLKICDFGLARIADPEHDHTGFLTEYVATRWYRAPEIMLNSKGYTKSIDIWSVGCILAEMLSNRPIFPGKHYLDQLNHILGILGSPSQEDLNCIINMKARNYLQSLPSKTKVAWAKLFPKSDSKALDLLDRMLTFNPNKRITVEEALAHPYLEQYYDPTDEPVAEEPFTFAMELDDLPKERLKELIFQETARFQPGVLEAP
# HeLa [21] = experiment: Induction of abberent mitosis in synchronized human HeLa cells expressing GFP-H2B assessed as micronuclei formation at 2 uM treated 1 hr and measured 12 hr post thymidine-synchrony release by time-lapse microscopy; assay type: functional, cell-based
# [22] = molecular target: Platelet-derived growth factor receptor beta (Homo sapiens) (UniProt P09619); experiment: Inhibition of PDGFRB at 1 uM
# NCI-H460 = experiment: Antiproliferative activity against human H460a cells assessed as inhibition of S phase after 48 hrs by MTT assay; assay type: functional, cell-based; settings: NCI-H460, 48 h; procedure, shortened: as §2
# HeLa [23] = experiment: Cell cycle arrest at G2 phase in human HeLa cells assessed as delay in phosphotyrosine 15 CDK1 accumulation at 2 uM treated at early S phase measured after 6-14 hr post thymidine-synchrony release by immunoblot method; assay type: functional, cell-based
# Procedure, shortened: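 HeLa cells synchronized by double thymidine block and released, treated with 2 μM inhibitor in early S phase, or left untreated. Harvested at set times after release, lysed in NETN with phosphatase and protease inhibitors, run on SDS-PAGE and immunoblotted for cyclin B1 and phosphotyrosine 15 CDK1/2, with cyclin D3 as loading control. Detection by HRP secondary and ECL.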
Compound,Activity (HeLa [3]) [%],Time (HeLa [4]) [h],Activity (HeLa [5]) [%],Activity (COLO 205),Activity (HeLa [7]) [%],IC50 (MDA-MB-453) [µM],IC50 [10] [µM],Activity (HeLa [11]),IC50 [13] [µM],Activity (HeLa [14]) [%],Activity [16] [%],Activity (A2058),Activity [17] [%],Activity [18] [%],IC50 (RKO) [µM],Time (HeLa [19]) [h],Activity (HCT-116) [%],IC50 [20] [µM],Activity (HeLa [21]),IC50 (NCI-H460) [µM],further results
CN1CCN(c2ccc(Nc3nc(N)c(C(=O)c4ccc5c(c4)OCCO5)s3)cc2)CC1,4,12,88,Toxic,62,1.45,3.21,Active,22,1,70,inactive,13,11,1.6,12,20,> 100,Active,8.12,inhibition [1]: < 50%; inhibition [2]: < 50%; inhibition [6]: < 50%; inhibition [8]: < 50%; inhibition [9]: 98%; inhibition [12]: < 50%; inhibition [15]: < 50%; inhibition [22]: < 50%; Activity (HeLa [23]): Active
COc1cccc(C(=O)c2sc(Nc3ccc(N4CCN(C(C)C)CC4)cc3)nc2N)c1,4,12,88,Toxic,62,0.71,3.48,Active,20,1,70,inactive,13,11,0.54,12,20,> 100,Active,1.14,Activity (HeLa [23]): Active
